Data: ChEMBL document CHEMBL1136983, “Synthesis, cleavage, and antifungal activity of a number of novel, water-soluble ester prodrugs of antifungal triazole CS-758” (Bioorg Med Chem Lett, 2009)
Values belong to the molecule of their own block, whether it stands above or below them. The source made the active and inactive calls. The calls are words filed in the database; no cut-off is given here.

Key:
[1] = Solubility in water; type: physicochemical
[2] = Cmax in rat at 2 mg/kg, iv; type: ADME, organism-based; design: dose 2 mg/kg, route intravenous; settings: in vivo
Summary of the method: (§1)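 Rats received a single iv dose of prodrug at 2 mg/kg, and plasma CS-758 was followed over time (average of three rats). Bioavailability (%) = AUC of CS-758 after iv prodrug / AUC of CS-758 after iv CS-758 dissolved in polyethylene glycol solution × 100.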

[3] = Bioavailability in rat at 2 mg/kg, iv; type: ADME, organism-based; settings: in vivo; summary of the method: as §1
Liver microsomes [4] = experiment: Metabolic stability in human liver microsomes assessed as formation of (2R,3R)-3-((2R,5r)-2-((1E,3E)-4-(4-cyano-2-fluorophenyl)buta-1,3-dienyl)-1,3-dioxan-5-ylthio)-2-(2,4-difluorophenyl)-1-(1H-1,2,4-triazol-1-yl)butan-2-yl 2-hydroxyacetate after 30 mins; type: ADME, Microsome; settings: 0.5 h
Liver microsomes [5] = experiment: Metabolic stability in human liver microsomes assessed as formation of (2R,3R)-3-((2R,5r)-2-((1E,3E)-4-(4-cyano-2-fluorophenyl)buta-1,3-dienyl)-1,3-dioxan-5-ylthio)-2-(2,4-difluorophenyl)-1-(1H-1,2,4-triazol-1-yl)butan-2-yl 2-hydroxyacetate after 120 mins; type: ADME, Microsome; settings: 2 h
Rattus norvegicus = experiment: Half life in rat assessed as CS-758 elimination at 2 mg/kg, iv; type: ADME, organism-based; design: dose 2 mg/kg, route intravenous; settings: in vivo; summary of the method: as §1
Candida albicans = experiment: Antifungal activity against Candida albicans SANK 51486 infected in mouse at 0.2 to 20 mg/kg, iv administered 2 hrs post infection measured after 24 hrs; type: functional, organism-based
Summary of the method: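 Mouse systemic Candida albicans infection, challenge 4.2 × 10⁵ CFU/mouse. Single dose 2 h after challenge, at 0.2, 2 or 20 mg/kg, vehicle controls. Kidney viable cell counts taken at 24 h. Mean + S.E., n = 8 per group, significance at p<0.05 and p<0.001.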

- solubility [1]: < 1000 µg/mL
Structure (SMILES): C[C@@H](S[C@H]1CO[C@H](/C=C/C=C/c2ccc(C#N)cc2F)OC1)[C@@](Cn1cncn1)(OC(=O)CO)c1ccc(F)cc1F

- solubility [1]: < 1000 µg/mL
Structure (SMILES): C[C@@H](S[C@H]1CO[C@H](/C=C/C=C/c2ccc(C#N)cc2F)OC1)[C@@](Cn1cncn1)(OC(=O)CCN)c1ccc(F)cc1F

- Cmax [2]: 1300 ng/mL
- bioavailability [3]: 3.3%
Structure (SMILES): C[C@@H](S[C@H]1CO[C@H](/C=C/C=C/c2ccc(C#N)cc2F)OC1)[C@](O)(Cn1cncn1)c1ccc(F)cc1F [EMBECONAZOLE]

- solubility [1]: < 1000 µg/mL
Structure (SMILES): C[C@@H](S[C@H]1CO[C@H](/C=C/C=C/c2ccc(C#N)cc2F)OC1)[C@@](Cn1cncn1)(OC(=O)CN)c1ccc(F)cc1F

- Activity (Liver microsomes [4]): Active
- Activity (Liver microsomes [5]): Active
- solubility [1]: > 10000 µg/mL
Structure (SMILES): C[C@@H](S[C@H]1CO[C@H](/C=C/C=C/c2ccc(C#N)cc2F)OC1)[C@@](Cn1cncn1)(OC(=O)COP(=O)([O-])O)c1ccc(F)cc1F.[Na+]

- Activity (Liver microsomes [4]): Active
- Activity (Liver microsomes [5]): Active
- solubility [1]: > 10000 µg/mL
Structure (SMILES): C[C@@H](S[C@H]1CO[C@H](/C=C/C=C/c2ccc(C#N)cc2F)OC1)[C@@](Cn1cncn1)(OC(=O)COC(=O)CCC(=O)[O-])c1ccc(F)cc1F.[Na+]

- bioavailability [3]: 3.3%
- solubility [1]: > 10000 µg/mL
Structure (SMILES): C[C@@H](S[C@H]1CO[C@H](/C=C/C=C/c2ccc(C#N)cc2F)OC1)[C@@](Cn1cncn1)(OC(=O)C[N+](C)(C)C)c1ccc(F)cc1F.[Cl-]

- solubility [1]: < 1000 µg/mL
Structure (SMILES): C[C@@H](S[C@H]1CO[C@H](/C=C/C=C/c2ccc(C#N)cc2F)OC1)[C@@](Cn1cncn1)(OC(=O)CN(C)C)c1ccc(F)cc1F

- t1/2 (Rattus norvegicus): 5.7 h
- solubility [1]: > 30000 µg/mL
Structure (SMILES): C[C@@H](S[C@H]1CO[C@H](/C=C/C=C/c2ccc(C#N)cc2F)OC1)[C@@](Cn1cncn1)(OP(=O)([O-])O)c1ccc(F)cc1F.[Na+]
- Activity (Candida albicans): Active
